Data: ChEMBL document CHEMBL3259553 (J Med Chem, 2014)
Calls of active or inactive are those of the source. No cut-off for these calls is given here.

Experiments:
Rattus norvegicus [1] = experiment: Cardiotoxicity in thyroidectomized rat assessed as induction of alpha-MHC hnRNA expression in cardiac myocyte at 5 to 37.5 mg/kg, ip measured after 6 hrs; assay type: toxicity, organism-based, Heart; set-up: dose 5-37.5 mg/kg, route intraperitoneal; conditions: in vivo
Method in brief: (§1)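 Thyroidectomized rats were dosed intraperitoneally at 5, 20 or 37.5 mg/kg, with 4 rats per group. Vehicle was 4% DMSO, 15% PEG-400 and 81% of 30% HPBCD in phosphate buffer. Cardiac α-MHC hnRNA, in arbitrary units, and plasma concentration were measured 6 h after dosing. Comparators were untreated thyroidectomized rats and euthyroid rats.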

Homo sapiens [2] = experiment: Toxicity in healthy human with mildly elevated LDL-C level assessed as reversible reduction in free T4 level at 200 mg, po qd for 2 weeks; assay type: organism-based; set-up: scale not given: the % may be the effect or the level left; conditions: in vivo, 336 h
Method in brief: (§2)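 Healthy subjects with LDL-C >110 mg/dL received once daily oral doses for 2 weeks in a multiple ascending dose study. Free T3, free T4 and TSH were compared with placebo.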

Oryctolagus cuniculus [3] = species on record: Oryctolagus cuniculus; experiment: Toxicity in hypercholesterolemic rabbit model assessed as effect on central thyroid axis; assay type: organism-based; conditions: in vivo
Homo sapiens [4] = experiment: Toxicity in healthy human with mildly elevated LDL-C level assessed as effect on vital signs at 5 to 200 mg, po qd for 2 weeks by multiple ascending dose study; assay type: organism-based; conditions: in vivo, 336 h
Method in brief: (§3)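 Multiple ascending dose study after single ascending dose study. Healthy subjects with LDL-C >110 mg/dL received once daily oral doses of 5 to 200 mg for 2 weeks. Safety and tolerability were assessed, covering QT interval, heart rate, vital signs and liver enzymes.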

Homo sapiens [5] = experiment: Antidyslipidemic activity in healthy human with mildly elevated LDL-C level assessed as reduction in triglyceride at 50 to 200 mg, po qd for 2 weeks by multiple ascending dose study relative to placebo control; assay type: functional; set-up: scale not given: the % may be the effect or the level left
Method in brief: (§4)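 Multiple ascending dose study lasting 2 weeks, run after a single ascending dose study. Healthy subjects with LDL-C >110 mg/dL took oral doses once daily from 5 to 200 mg. Safety, thyroid axis measures (free T4, free T3, TSH), heart rate, QT and liver enzymes were monitored. Lipid changes were compared with placebo.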

Rattus norvegicus [6] = experiment: Toxicity in thyroidectomized rat assessed as T3 activity at 37.5 mg/kg, ip measured after 6 hrs; assay type: organism-based; set-up: dose 37.5 mg/kg, route intraperitoneal; conditions: in vivo
Method in brief: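 Thyroidectomized rats, 4 per group, dosed ip at 5, 20 and 37.5 mg/kg in 4% DMSO, 15% PEG-400 and 81% of 30% HPBCD in phosphate buffer. Cardiac α-MHC hnRNA was measured 6 h post-dose and expressed relative to euthyroid or T3-treated full activity. Plasma exposure was measured at 6 h.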

Mus musculus [7] = experiment: Toxicity in diet-induced obese C57Bl/6J mouse model assessed as effect on heart size at 0.3 to 10 mg/kg, po administered daily for 23 days; assay type: organism-based; set-up: dose 0.3-10 mg/kg, route oral; conditions: in vivo
Method in brief: (§5)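 C57Bl/6J mice aged six weeks were fed a high fat diet for 34 weeks. Body weight and food intake were monitored. BMD and body composition were assessed on day 22, and laboratory assessments were made at study end.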

[8] = AUC in rat at 5 mg/kg, po; assay type: ADME, organism-based; set-up: dose 5 mg/kg, route oral; conditions: plasma
[9] = Tmax in rat at 5 mg/kg, po; assay type: ADME, organism-based; set-up: dose 5 mg/kg, route oral; conditions: in vivo
Method in brief: (§6)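 Rat pharmacokinetics after a 5 mg/kg dose given iv, or given orally as a suspension. Values are means with SD from N = 3 rats.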

Mus musculus [10] = species on record: Mus musculus; experiment: Antidyslipidemic activity in diet-induced obese C57Bl/6J mouse model assessed as improvement of insulin sensitivity; assay type: functional, organism-based
Homo sapiens [11] = experiment: Antidyslipidemic activity in healthy human with mildly elevated LDL-C level assessed as reduction in lipids at 80 mg, po qd; assay type: functional, organism-based
Homo sapiens [12] = experiment: Toxicity in healthy human with mildly elevated LDL-C level assessed as adverse events at 5 to 200 mg, po qd for 2 weeks by multiple ascending dose study; assay type: organism-based; conditions: in vivo, 336 h; method in brief: as §4
Mus musculus [13] = experiment: Antidyslipidemic activity in diet-induced obese C57Bl/6J mouse model assessed as reduction in liver size at 0.3 to 10 mg/kg, po administered daily for 23 days; assay type: functional, organism-based; method in brief: as §5
Homo sapiens [14] = experiment: Toxicity in healthy human with mildly elevated LDL-C level assessed as effect on QT interval at 5 to 200 mg, po qd for 2 weeks by multiple ascending dose study; assay type: organism-based; conditions: in vivo, 336 h; method in brief: as §3
Rattus norvegicus [15] = species on record: Rattus norvegicus; experiment: Toxicity in hypercholesterolemic rat model assessed as effect on central thyroid axis; assay type: organism-based; conditions: in vivo
[16] = Fraction unbound in human; assay type: ADME, organism-based; conditions: in vivo
[17] = Oral bioavailability in rat at 5 mg/kg; assay type: ADME, organism-based; conditions: in vivo; method in brief: as §6
Mus musculus [18] = experiment: Antidyslipidemic activity in diet-induced obese C57Bl/6J mouse model assessed as reduction in cholesterol level at 0.3 to 10 mg/kg, po administered daily for 23 days; assay type: functional, organism-based; method in brief: as §5
Homo sapiens [19] = experiment: Toxicity in healthy human with mildly elevated LDL-C level assessed as central thyroid axis dysfunction at 5 to 200 mg, po qd for 2 weeks by multiple ascending dose study; assay type: organism-based; conditions: in vivo, 336 h; method in brief: as §4
Mus musculus [20] = species on record: Mus musculus; experiment: Antidyslipidemic activity in diet-induced obese C57Bl/6J mouse model assessed as lowering glucose level to near normal level; assay type: functional, organism-based
Homo sapiens [21] = experiment: Toxicity in healthy human with mildly elevated LDL-C level assessed as effect on TSH level at 100 to 200 mg, po qd for 2 weeks; assay type: organism-based; conditions: in vivo, 336 h; method in brief: as §2
Caco-2 = experiment: Permeability from apical to basolateral side of human Caco2 cells; assay type: ADME, cell-based
[22] = Ratio of drug uptake in liver to plasma in diet-induced obese C57Bl/6J mouse model; assay type: ADME, tissue-based
[23] = Plasma concentration in thyroidectomized rat at 37.5 mg/kg, ip measured after 6 hrs; assay type: ADME, organism-based; set-up: dose 37.5 mg/kg, route intraperitoneal; method in brief: as §1
Homo sapiens [24] = experiment: Antidyslipidemic activity in healthy human with mildly elevated LDL-C level assessed as reduction in LDL-C at 50 to 200 mg, po qd for 2 weeks by multiple ascending dose study relative to placebo control; assay type: functional; set-up: scale not given: the % may be the effect or the level left; method in brief: as §4
[25] = AUC in rat at 5 mg/kg, iv; assay type: ADME, organism-based; set-up: dose 5 mg/kg, route intravenous; conditions: plasma
Rattus norvegicus [26] = experiment: Cmax in rat at 5 mg/kg, po; assay type: ADME, organism-based; set-up: dose 5 mg/kg, route oral; conditions: in vivo; method in brief: as §6
[27] = Clearance in rat at 5 mg/kg, iv; assay type: ADME, organism-based; set-up: dose 5 mg/kg, route intravenous; conditions: in vivo; method in brief: as §6
Cytochrome P450 3A4 = Cytochrome P450 3A4 (Homo sapiens, UniProt P08684); experiment: Inhibition of CYP3A4 (unknown origin); assay type: ADME
Cytochrome P450 3A4, sequence (P08684 whole entry): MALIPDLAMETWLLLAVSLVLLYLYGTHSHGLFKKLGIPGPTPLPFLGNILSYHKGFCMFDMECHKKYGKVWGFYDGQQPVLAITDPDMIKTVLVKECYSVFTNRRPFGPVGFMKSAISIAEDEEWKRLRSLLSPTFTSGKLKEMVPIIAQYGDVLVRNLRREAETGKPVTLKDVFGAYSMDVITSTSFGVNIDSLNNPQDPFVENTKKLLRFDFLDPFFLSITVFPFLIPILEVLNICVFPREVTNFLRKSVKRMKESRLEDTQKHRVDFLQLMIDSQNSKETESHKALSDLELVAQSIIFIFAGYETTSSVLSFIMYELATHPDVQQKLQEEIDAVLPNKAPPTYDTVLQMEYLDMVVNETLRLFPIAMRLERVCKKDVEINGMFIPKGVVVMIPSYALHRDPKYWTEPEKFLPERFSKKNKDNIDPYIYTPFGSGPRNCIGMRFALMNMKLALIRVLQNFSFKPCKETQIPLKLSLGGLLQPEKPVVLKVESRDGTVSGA

Homo sapiens [28] = experiment: Toxicity in healthy human with mildly elevated LDL-C level assessed as effect on effect on liver enzymes at 5 to 200 mg, po qd for 2 weeks by multiple ascending dose study; assay type: organism-based; conditions: in vivo, 336 h; method in brief: as §3
Mus musculus [29] = experiment: Antidyslipidemic activity in diet-induced obese C57Bl/6J mouse model assessed as reduction in liver triglycerides at 0.3 to 10 mg/kg, po administered daily for 23 days; assay type: functional, organism-based; method in brief: as §5
[30] = Volume of distribution at steady state in rat at 5 mg/kg, iv; assay type: ADME, organism-based; set-up: dose 5 mg/kg, route intravenous; conditions: in vivo, read-out: Vdss
Method in brief: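 Rats, N = 3, dosed iv at 5 mg/kg in parallel with a 5 mg/kg oral suspension. Pharmacokinetic parameters are mean values with SD.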

Homo sapiens [31] = experiment: Toxicity in healthy human with mildly elevated LDL-C level assessed as effect on free T3 level at 100 to 200 mg, po qd for 2 weeks; assay type: organism-based; conditions: in vivo, 336 h; method in brief: as §2
Homo sapiens [32] = experiment: Toxicity in healthy human with mildly elevated LDL-C level assessed as effect on heart rate at 5 to 200 mg, po qd for 2 weeks by multiple ascending dose study; assay type: organism-based; conditions: in vivo, 336 h; method in brief: as §3
Mus musculus [33] = experiment: Toxicity in diet-induced obese C57Bl/6J mouse model assessed as effect on bone mineral density at 0.3 to 10 mg/kg, po administered daily for 23 days; assay type: organism-based; set-up: dose 0.3-10 mg/kg, route oral; conditions: in vivo; method in brief: as §5
Rattus norvegicus [34] = species on record: Rattus norvegicus; experiment: Toxicity in hypercholesterolemic rat model assessed as effect on TSH level; assay type: organism-based; conditions: in vivo
Oryctolagus cuniculus [35] = species on record: Oryctolagus cuniculus; experiment: Antidyslipidemic activity in hypercholesterolemic rabbit model assessed as reduction in non-HDL-C level; assay type: functional, organism-based

AUC [8]: 17400 ng·h/mL | Tmax [9]: 6 h | Fu [16]: 0.6% | bioavailability [17]: 45% | permeability (Caco-2): 1.37 ×10⁻⁶ cm/s | Kp [22]: 8 | concentration at 6 h [23]: 94 µM | AUC [25]: 38100 ng·h/mL | Cmax (Rattus norvegicus [26]): 1710 ng/mL | clearance [27]: 2.35 mL/min/kg | IC50 (Cytochrome P450 3A4): > 50 µM | Vd [30]: 0.422 L/kg
SMILES: CC(C)c1cc(Oc2c(Cl)cc(-n3nc(C#N)c(=O)[nH]c3=O)cc2Cl)n[nH]c1=O [RESMETIROM]
Activity (Rattus norvegicus [1]): Non-toxic | Activity (Homo sapiens [2]): 20% | Activity (Oryctolagus cuniculus [3]): Non-toxic | Activity (Homo sapiens [4]): Non-toxic | Activity (Homo sapiens [5]): <=60% | Activity (Rattus norvegicus [6]): 0% | Activity (Mus musculus [7]): Non-toxic | Activity (Mus musculus [10]): Active | Activity (Homo sapiens [11]): Active | Activity (Homo sapiens [12]): Non-toxic | Activity (Mus musculus [13]): Active | Activity (Homo sapiens [14]): Non-toxic | Activity (Rattus norvegicus [15]): Non-toxic | Activity (Mus musculus [18]): Active | Activity (Homo sapiens [19]): Non-toxic | Activity (Mus musculus [20]): Active | Activity (Homo sapiens [21]): Non-toxic | Activity (Homo sapiens [24]): <=30% | Activity (Homo sapiens [28]): Non-toxic | Activity (Mus musculus [29]): Active | Activity (Homo sapiens [31]): Non-toxic | Activity (Homo sapiens [32]): Non-toxic | Activity (Mus musculus [33]): Non-toxic | Activity (Rattus norvegicus [34]): Non-toxic | Activity (Oryctolagus cuniculus [35]): Active
